Laboratory results published in ChEMBL document CHEMBL5608183, “Synthesis and evaluation of 3,4,5-trisubstituted triazoles as G protein-biased kappa opioid receptor agonists” (Eur J Med Chem, 2024).
Activity calls are given as the source filed them. The rule behind the calls is not given here.

What was measured:
[1] = target: T1, Kappa-type opioid receptor (Homo sapiens, UniProt P41145); assay: Agonist activity at recombinant human kappa opioid receptor extracted from CHO cell membrane assessed as induction of [35S]GTPgammaS binding by measuring maximum efficacy at 10 uM incubated for 1 hr by TopCount NXT Microplate Scintillation and Luminescence Counter analysis relative to U69,593; format: functional, cell membranes
[2] = target: T1, Kappa-type opioid receptor; assay: Agonist activity at recombinant human kappa opioid receptor extracted from CHO cell membrane assessed as induction of [35S]GTPgammaS binding incubated for 1 hr by TopCount NXT Microplate Scintillation and Luminescence Counter analysis; format: functional, cell membranes
[3] = target: T1, Kappa-type opioid receptor; assay: Agonist activity at human kappa opioid receptor tranfected in U2OS cells co-transfected with arrestin2-EFC assessed as induction of beta arrestin2 recruitment incubated for 90 mins by Synergy HT luminometer; format: functional, cell-based
Procedure, shortened: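 PathHunter enzyme-fragment complementation in U2OS cells stably expressing hKOR and βarrestin2, grown in MEM with 10% FBS, geneticin and hygromycin B, run per manufacturer's protocol. Concentration–response curves were fit by three-parameter nonlinear regression, normalized to vehicle and to maximal stimulation by the reference agonist U69,593 on the same plate. 2–4 replicates per experiment; n ≥ 3 independent experiments; 95% CI.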

[4] = Metabolic stability in mouse liver microsome assessed as half life at 1 uM by LC-MS/MS analysis; format: ADME; settings: liver microsomes
Procedure, shortened: (§1)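 Hepatic microsomes (1 mg/mL) were incubated with 1 μM compound at 37 °C with continuous shaking. Reactions were quenched with acetonitrile at 5-min intervals over 1 h and filtered. Half-life was determined by LC-MS/MS.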

[5] = target: T1, Kappa-type opioid receptor; assay: Agonist activity at human kappa opioid receptor tranfected in U2OS cells co-transfected with arrestin2-EFC assessed as induction of beta arrestin2 recruitment by measuring maximum efficacy incubated for 90 mins by Synergy HT luminometer relative to […]; format: functional, cell-based
Procedure, shortened: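 PathHunter enzyme-fragment complementation in U2OS cells stably expressing hKOR and βarrestin2, grown in MEM with 10% FBS, geneticin and hygromycin B, run per manufacturer's protocol. Concentration–response curves were fit by three-parameter nonlinear regression, normalized to vehicle and to maximal stimulation by the reference agonist U69,593 on the same plate.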

[6] = Metabolic stability in human liver microsome assessed as half life at 1 uM by LC-MS/MS analysis; format: ADME, microsomes; settings: for half-life at 1 µM: liver microsomes; for t1/2: microsomes, 1 µM; procedure, shortened: as §1
[7] = target: Mu-type opioid receptor (Homo sapiens) (UniProt P35372); assay: Binding affinity to Mu opioid receptor (unknown origin) assessed as inhibition of [3H]-D-Ala2,N-MePhe4,Gly-ol-enkephalin binding at 10 uM by radioligand binding assay relative to control
[8] = target: T1, Kappa-type opioid receptor; assay: Binding affinity to kappa opioid receptor (unknown origin) assessed as inhibition of [3H]-[…] binding at 10 uM by radioligand binding assay relative to control; settings: filed as agonist
[9] = target: T1, Kappa-type opioid receptor; assay: Displacement of [3H]-[…] from kappa opioid receptor (unknown origin) assessed as inhibition constant by radioligand binding assay
[10] = target: Delta-type opioid receptor (Homo sapiens) (UniProt P41143); assay: Binding affinity to delta opioid receptor (unknown origin) assessed as inhibition of [3H]-D-Ala2,D-Leu5-enkephalin binding at 10 uM by radioligand binding assay relative to control
Sequence of Delta-type opioid receptor (Homo sapiens) (P41143 whole entry): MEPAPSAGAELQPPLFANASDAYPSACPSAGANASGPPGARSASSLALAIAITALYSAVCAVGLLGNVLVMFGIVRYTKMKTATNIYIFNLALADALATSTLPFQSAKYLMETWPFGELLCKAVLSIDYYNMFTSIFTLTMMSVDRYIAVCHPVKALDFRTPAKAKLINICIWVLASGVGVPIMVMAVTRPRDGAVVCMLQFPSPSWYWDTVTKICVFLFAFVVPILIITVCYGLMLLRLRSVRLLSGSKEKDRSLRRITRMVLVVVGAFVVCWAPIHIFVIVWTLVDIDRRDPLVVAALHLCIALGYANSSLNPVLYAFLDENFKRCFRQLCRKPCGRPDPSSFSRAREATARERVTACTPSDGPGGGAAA

T1 sequence (P41145 whole entry): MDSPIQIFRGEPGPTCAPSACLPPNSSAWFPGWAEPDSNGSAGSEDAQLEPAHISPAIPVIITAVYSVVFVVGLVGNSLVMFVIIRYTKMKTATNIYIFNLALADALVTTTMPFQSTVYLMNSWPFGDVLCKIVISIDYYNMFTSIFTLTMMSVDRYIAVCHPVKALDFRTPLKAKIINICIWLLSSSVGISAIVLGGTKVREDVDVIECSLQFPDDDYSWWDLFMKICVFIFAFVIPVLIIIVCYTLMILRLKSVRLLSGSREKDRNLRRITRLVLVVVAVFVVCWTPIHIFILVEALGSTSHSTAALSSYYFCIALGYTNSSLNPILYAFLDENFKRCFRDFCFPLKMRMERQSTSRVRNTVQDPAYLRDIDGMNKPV
Sequence of Mu-type opioid receptor (Homo sapiens) (P35372 whole entry): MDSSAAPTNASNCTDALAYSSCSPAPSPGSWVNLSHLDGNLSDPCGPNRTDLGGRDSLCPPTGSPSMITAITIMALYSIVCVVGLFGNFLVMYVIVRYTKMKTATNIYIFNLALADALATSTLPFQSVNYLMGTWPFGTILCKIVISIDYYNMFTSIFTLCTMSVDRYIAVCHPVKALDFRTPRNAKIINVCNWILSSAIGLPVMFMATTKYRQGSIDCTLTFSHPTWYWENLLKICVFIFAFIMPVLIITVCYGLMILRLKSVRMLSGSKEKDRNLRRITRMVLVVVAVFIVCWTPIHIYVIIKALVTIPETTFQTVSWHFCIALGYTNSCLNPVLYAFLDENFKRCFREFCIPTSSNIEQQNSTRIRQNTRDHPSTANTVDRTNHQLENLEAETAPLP

Structure (SMILES)	Emax ([1]; filed as agonist) [%]	EC50 [2] [nM]	EC50 [3] [nM]	half-life at 1 µM [4] [min]	Emax ([5]; filed as agonist) [%]	half-life at 1 µM [6] [min]	also measured
Clc1ccc(CCc2nnc(-c3ccccn3)n2Cc2cccs2)c(Cl)c1	91	32	5160	2.6	154	2.1	
Cc1ccc(/C=C/c2nnc(-c3ccccn3)n2Cc2ccco2)cc1C(F)(F)F	89	1170		32.2			t1/2 [6]: 18 min
Cc1ccc(CCc2nnc(-c3ccccn3)n2Cc2ccco2)cc1C(F)(F)F	90	21	803	0.8			t1/2 [6]: 0.9 min
Cc1ccc(/C=C/c2nnc(-c3ccccn3)n2Cc2nccs2)cc1C(F)(F)F	83	1130					
Cc1ccc(/C=C/c2nnc(-c3nccn3C)n2Cc2nccs2)cc1C(F)(F)F	309		2190				Emax [5]: 36%
Clc1ccc(CCc2nnc(-c3ccccn3)n2Cc2cccs2)cc1Cl		5	319	1.2		1.5	
c1ccc(-c2nnc(CCc3ccc4ccccc4c3)n2Cc2cccs2)nc1		12	896				
FC(Cc1nnc(-c2ccccn2)n1Cc1cccs1)c1ccccc1 (stereo not given)	82			0.9		7.2	
Cc1ccc(CCc2nnc(-c3cccc4ccccc34)n2Cc2cccs2)cc1C(F)(F)F		429					
Clc1ccc(CCc2nnc(-c3ccccn3)n2Cc2cccs2)cc1	86	33	2870	3.3	137	3.3	
Cc1ccc(CCc2nnc(-c3ccccn3)n2Cc2cccnc2)cc1C(F)(F)F	87	55	421	1.6	119	1.7	
Cc1ccc(CCc2nnc(-c3ccccn3)n2Cc2ccccn2)cc1C(F)(F)F	84	175	8120		127		
Brc1ccc(CCc2nnc(-c3ccccn3)n2Cc2cccs2)cc1	92	20	723		93		
Cc1ccc(/C=C/c2nnc(-c3ccccn3)n2Cc2cccs2)cc1C(F)(F)F	79	496		30.2		22	
OC(Cc1nnc(-c2ccccn2)n1Cc1cccs1)c1ccccc1 (stereo not given)				2.6		20.7	Emax [1]: 17%
c1ccc(CCc2nnc(-c3ccccn3)n2Cc2cccs2)cc1	76	926		1.6		5.5	
Cc1ccc(CCc2nnc(-c3ncccc3C)n2Cc2cccs2)cc1C(F)(F)F		13	1610		118		
COc1ccc(CCc2nnc(-c3ccccn3)n2Cc2cccs2)cc1		122					
Cc1ccc(CCc2nnc(-c3nccn3C)n2Cc2cccs2)cc1C(F)(F)F	91	34	1020	1.5	132	3.1	
Cc1ccc(CSc2nnc(-c3ccccn3)n2Cc2ccco2)cc1C(F)(F)F							t1/2 [6]: 1.1 min
Brc1ccccc1CCc1nnc(-c2ccccn2)n1Cc1cccs1	84	358					

Structure (SMILES)	Emax ([1]; filed as agonist) [%]	EC50 [2] [nM]	EC50 [3] [nM]	half-life at 1 µM [4] [min]	Emax ([5]; filed as agonist) [%]	half-life at 1 µM [6] [min]	also measured
Cc1ccc(CCc2nnc(-c3ccc4ccccc4c3)n2Cc2cccs2)cc1C(F)(F)F		2960					
Cc1ccc(CCc2nnc(-c3cccnc3)n2Cc2cccs2)cc1C(F)(F)F	85	1880					
Fc1ccc(CCc2nnc(-c3ccccn3)n2Cc2cccs2)cc1	90	284	2640		97		
Cc1ccc(/C=C/c2nnc(-c3nccn3C)n2Cc2cccs2)cc1C(F)(F)F		787					
Cc1ccc(CCc2nnc(-c3ccc4ccccc4n3)n2Cc2cccs2)cc1C(F)(F)F		872					
OC(Cc1ccccc1)c1nnc(-c2ccccn2)n1Cc1ccco1 (stereo not given)				2.5		17.4	Emax [1]: 20%
c1ccc(-c2nnc(-c3ccccn3)n2Cc2cccs2)cc1				1		69.7	
Cc1ccc(CCc2nnc(-c3ccncn3)n2Cc2cccs2)cc1C(F)(F)F		991					
Cc1ccc(CCc2nnc(-c3ccccn3)n2Cc2cccs2)cc1C(F)(F)F		11	594	1.5	102	1.4	inhibition [7]: 30.9%; inhibition [8]: 99.7%; Ki [9]: 5.8 nM; inhibition [10]: 30.7%
O=C(Cc1ccccc1)c1nnc(-c2ccccn2)n1Cc1ccco1				1.2		8.1	Emax [1]: 4%
Cc1ccc(CCc2nnc(-c3ccccc3)n2Cc2cccs2)cc1C(F)(F)F		406		0.9		1.8	
FC(F)(F)c1ccccc1CCc1nnc(-c2ccccn2)n1Cc1cccs1		429					
Cc1ccc(CCc2nnc(-c3ccccn3)n2Cc2ccncc2)cc1C(F)(F)F							Activity [2]: inactive
Cc1ccc(CCc2nnc(-c3ncccn3)n2Cc2cccs2)cc1C(F)(F)F		57	2220		150		
Cc1ccc(CCc2nnc(-c3ccccn3)n2Cc2ccccc2)cc1C(F)(F)F		83	6740	1.3	183	0.9	
Cc1ccc(CCc2nnc(-c3ccccn3)n2CC2CC2)cc1C(F)(F)F		213	6220				
FC(Cc1ccccc1)c1nnc(-c2ccccn2)n1Cc1ccco1 (stereo not given)				1.9		9.1	
Cc1ccc(CCc2nnc(-c3ccccn3)n2Cc2nccs2)cc1C(F)(F)F	64	34	1290		95		
c1ccc(-c2nnc(CCc3cccc4ccccc34)n2Cc2cccs2)nc1		184					
Brc1cccc(CCc2nnc(-c3ccccn3)n2Cc2cccs2)c1	89	51	5610		118		
Cc1ccc(CCc2nnc(-c3ccccn3)n2-c2ccccc2)cc1C(F)(F)F				1		1.6	Activity [2]: inactive
